What was measured:
[1] = target: Aldo-keto reductase family 1 member B1 (Rattus norvegicus, UniProt P07943); assay: Inhibition of rat lens ALR2 using D,L-glyceraldehyde as substrate preincubated for 5 mins at 30 degC followed by substrate addition and measured after 4 mins in presence of NADPH; assay type: tissue-based
[2] = species: Rattus norvegicus; assay: Selectivity index, ratio of IC50 for rat kidney ALR1 to IC50 for rat lens ALR2
[3] = target: Aldo-keto reductase family 1 member A1 (Rattus norvegicus, UniProt P51635); assay: Inhibition of rat kidney ALR1 using […] as substrate preincubated for 4 mins at 37 degC followed by substrate addition and measured after 4 mins in presence of NADPH; assay type: tissue-based
Chain of Aldo-keto reductase family 1 member A1 (P51635 whole entry, looked up): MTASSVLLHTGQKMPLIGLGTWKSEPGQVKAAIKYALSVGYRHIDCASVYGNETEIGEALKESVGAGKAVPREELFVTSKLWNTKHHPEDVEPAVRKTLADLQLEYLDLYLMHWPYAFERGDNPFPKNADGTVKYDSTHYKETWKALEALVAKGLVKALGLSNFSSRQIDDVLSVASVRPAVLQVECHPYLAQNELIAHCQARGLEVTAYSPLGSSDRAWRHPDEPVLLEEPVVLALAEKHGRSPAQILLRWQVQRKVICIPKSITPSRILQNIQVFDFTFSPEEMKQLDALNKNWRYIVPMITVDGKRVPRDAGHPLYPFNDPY
In short: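 Rat kidney enzyme extract with 0.12 mM NADPH, 0.1 M sodium phosphate pH 7.2 and inhibitor in DMSO, preincubated 4 min at 37 °C; reaction started with sodium D-[…] (20 mM stock) and monitored 4 min. Corrected for nonenzymatic NADPH oxidation. Tested 100 µM to 10 nM, three replicates per concentration; IC50 from linear log(dose)–response fit (r² > 0.95).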

[4] = tested on: Brain; assay: Antioxidant activity in rat brain homogenate assessed as inhibition of FeCl3/ascorbic acid-induced lipid peroxidation by measuring MDA level at 100 uM after 30 mins by thiobarbituric acid based spectrophotometric method relative to control; assay type: functional, tissue-based
In short: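 Fresh rat brain homogenized 25% in ice-cold saline, spun 3000 rpm 10 min; supernatant incubated with compound (100 µM), […] at 37 °C for 30 min. MDA measured by TBA kit: boiled 95 °C 40 min, iced, centrifuged, read at 532 nm. Methanol used as control vehicle. Triplicate.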

[5] = Antioxidant activity assessed as DPPH radical scavenging activity at 1 uM relative to control; assay type: functional
In short: (§1)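 DPPH (0.025 mg/mL stock in methanol, 1 mL) mixed with 1.9 mL methanol and 100 µL methanolic compound or Trolox, giving final 100, 10, 5 and 1 µM. Absorbance at 517 nm read after reaching steady state; scavenging % = (1 − (A sample − A blank)/A control)×100, blank being compound in methanol, control DPPH in methanol. Triplicate.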

[6] = Antioxidant activity assessed as superoxide anion radical scavenging activity incubated for 40 mins by spectrophotometric method; assay type: functional
In short: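 Incubation at 37 °C for 40 min, then 2 mL chromogenic reagent added; after 10 min standing, absorbance read at 550 nm. Activity (U/µmol) = (A control − A sample)/(A control − A blank) ×150 ÷ sample concentration (µM); control ascorbic acid 150 mg/L, blank distilled water. Triplicate.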

[7] = Antioxidant activity assessed as DPPH radical scavenging activity at 10 uM relative to control; assay type: functional; in short: as §1
[8] = Antioxidant activity assessed as DPPH radical scavenging activity at 5 uM relative to control; assay type: functional; in short: as §1
[9] = Antioxidant activity assessed as DPPH radical scavenging activity at 100 uM relative to control; assay type: functional; in short: as §1

Row | IC50 [1] [nM] | Ratio IC50 [2] | IC50 [3] [nM] | SMILES | inhibition [4] [%] | inhibition [5] [%] | Activity [6] [U/µM] | inhibition [7] [%] | inhibition [8] [%] | inhibition [9] [%]
1 | 1050 | – | – | O=Cc1ccc(-c2cccc3c2OC(=O)CN3CC(=O)O)cc1 | – | – | – | – | – | –
2 | 220 | – | – | Cc1ccc(/C=C/c2cccc3c2OC(=O)CN3CC(=O)O)cc1 | – | – | – | – | – | –
3 | 208 | – | – | COc1ccc(/C=C/c2cccc3c2OC(=O)CN3CC(=O)O)cc1 | – | – | – | – | – | –
4 | 170 | 3.93 | 669 | CC(C)(C)c1ccc(/C=C/c2cccc3c2OC(=O)CN3CC(=O)O)cc1 | – | – | – | – | – | –
5 | 82 | 60.6 | 4990 | O=C(O)CN1CC(=O)Oc2c(/C=C/c3ccc(O)cc3)cccc21 | 81.7 | 14.7 | 1.07 | 87.5 | 57.4 | 93.2
6 | 138 | 23.7 | 3270 | O=C(O)CN1CC(=O)Oc2c(/C=C/c3ccc(C(F)(F)F)cc3)cccc21 | – | 9.92 | – | 89.2 | 44.3 | 91.3
7 | 3340 | – | – | O=C(O)CN1CC(=O)Oc2c(-c3ccccc3)cccc21 | – | 6.12 | – | 36.5 | 13.2 | 91.3
8 | – | – | 1200 | CC(/C=C1\SC(=S)N(CC(=O)O)C1=O)=C\c1ccccc1 | – | – | – | – | – | –
9 | 774 | – | – | COc1ccc(-c2cccc3c2OC(=O)CN3CC(=O)O)cc1 | – | – | – | – | – | –
10 | 1930 | 7.1 | 13700 | O=C(O)CN1CC(=O)Oc2ccccc21 | 72.2 | 7.17 | 0.73 | 65.6 | 23.1 | 92.8
11 | 167 | 25.7 | 4280 | O=C(O)CN1CC(=O)Oc2c(/C=C/c3ccc(F)cc3)cccc21 | 74.8 | 12.6 | 0.79 | 90 | 57.1 | 92.6
12 | 281 | – | – | O=C(O)CN1CC(=O)Oc2c(/C=C/c3ccc(-c4ccccc4)cc3)cccc21 | – | – | – | – | – | –
13 | 308 | 9.11 | 2810 | O=C(O)CN1CC(=O)Oc2c(/C=C/c3ccccc3)cccc21 | 75.8 | 12 | 0.81 | 84.2 | 43.6 | 86.5
14 | – | – | – | Cc1c(C)c2c(c(C)c1O)CCC(C)(C(=O)O)O2 (stereo not drawn) | 75.5 | 10.2 | 1.13 | 82.6 | 47.8 | 94.6
15 | 188 | 24 | 4500 | COc1cc(/C=C/c2cccc3c2OC(=O)CN3CC(=O)O)ccc1O | 80.7 | 18.2 | 1.02 | 85 | 57.8 | 93.1
16 | 262 | – | – | O=C(O)CN1CC(=O)Oc2c(/C=C/c3ccc([N+](=O)[O-])cc3)cccc21 | – | – | – | – | – | –

Source: ChEMBL document CHEMBL4665880, “Dihydrobenzoxazinone derivatives as aldose reductase inhibitors with antioxidant activity” (Bioorg Med Chem, 2020)
